In brackets after ≈: the same amount, converted by molar mass.
Legend:
Format in all cases: functional
Human alphaherpesvirus 1 [1] = assay: Minimum inhibitory concentration required to reduce herpes simplex virus-1 (HSV-1 (KOS)) virus-induced cytopathicity by 50%
Human alphaherpesvirus 1 [2] = assay: Minimum inhibitory concentration required to reduce herpes simplex virus-1 (HSV-1 (McIntyre)) virus-induced cytopathicity by 50%
Human alphaherpesvirus 2 [3] = assay: Minimum inhibitory concentration required to reduce herpes simplex virus-2 (HSV-2 (G)) virus-induced cytopathicity by 50%
Human alphaherpesvirus 2 [4] = assay: Minimum inhibitory concentration required to reduce herpes simplex virus-2 (HSV-2 (Lyons)) virus-induced cytopathicity by 50%
Human alphaherpesvirus 1 [5] = assay: Minimum inhibitory concentration required to reduce thymidine kinase deficient-HSV-1 (B2006) virus-induced cytopathicity by 50%
Human alphaherpesvirus 1 [6] = assay: Minimum inhibitory concentration required to reduce thymidine kinase deficient-HSV-1 (VMW 1837) virus-induced cytopathicity by 50%
Human alphaherpesvirus 3 [7] = assay: Minimum inhibitory concentration required to reduce TK-VZV (YS/R) virus-induced cytopathicity by 50%
[8] = system: Vesicular stomatitis virus; assay: Minimum inhibitory concentration required to reduce VSV virus-induced cytopathicity by 50%
Vaccinia virus = assay: Minimum inhibitory concentration required to reduce vaccinia virus (VV) virus-induced cytopathicity by 50%; details: Orthopoxvirus vaccinia
Cell line [9] = assay: Minimum concentration required to cause a microscopically detectable alteration of human cells morphology
In short: (§1)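 Cytotoxicity read as the minimum concentration causing a microscopically detectable alteration of normal cell morphology. Cells were human embryonic skin-muscle (E6SM) or human embryonic lung (HEL), seeded in 96-well plates.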

Cell line [10] = assay: (§2) Minimum inhibitory concentration required to reduce virus-induced cell growth by 50%; details: Homo sapiens
In short: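 Cytotoxicity was measured as inhibition of cell growth in E6SM or HEL cells seeded in 96-well plates.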

Human alphaherpesvirus 3 [11] = assay: Minimum inhibitory concentration required to reduce Varicella-Zoster virus (VZV (Oka)) virus-induced cytopathicity by 50%
Human alphaherpesvirus 1 [12] = assay: Minimum inhibitory concentration required to reduce herpes simplex virus-1 (HSV-1 (F)) virus-induced cytopathicity by 50%
Human alphaherpesvirus 2 [13] = assay: Minimum inhibitory concentration required to reduce herpes simplex virus-2 (HSV-2 (196)) virus-induced cytopathicity by 50%
Cytomegalovirus [14] = assay: Minimum inhibitory concentration required to reduce cytomegalo virus (CMV (AD-169)) virus-induced cytopathicity by 50%; details: Human betaherpesvirus 5
Cytomegalovirus [15] = assay: Minimum inhibitory concentration required to reduce cytomegalo virus (CMV (Davis)) virus-induced cytopathicity by 50%; details: Human betaherpesvirus 5
Human alphaherpesvirus 3 [16] = assay: Minimum inhibitory concentration required to reduce TK-VZV (07-1) virus-induced cytopathicity by 50%
Cell line [17] = assay: Minimum concentration required to cause a microscopically detectable alteration of cell morphology; details: Homo sapiens; in short: as §1
[18] = as §2; details: Homo sapiens
Mus musculus [19] = assay: Survival of mice after intraperitoneal infection with HSV-1 (KOS) and oral administration of 25 mg/kg at day 20
In short: (§3)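 Mice were infected intraperitoneally with HSV-1 (KOS), 10 mice per group. Drug was given by oral gavage once daily for 5 days, starting on the day of infection, at 25, 100 or 250 mg/kg per day. Vehicle was a 90:10 suspension of Sirupus Simplex and propylene glycol; the placebo group got the same syrup. Surviving mice were counted over 20 days.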

Mus musculus [20] = assay: Survival of mice after intraperitoneal infection with HSV-1 (KOS) and oral administration of 100 mg/kg at day 0; in short: as §3
Mus musculus [21] = assay: Survival of mice after intraperitoneal infection with HSV-1 (KOS) and oral administration of 100 mg/kg at day 12; in short: as §3
Mus musculus [22] = assay: Survival of mice after intraperitoneal infection with HSV-1 (KOS) and oral administration of 100 mg/kg at day 20; in short: as §3
Mus musculus [23] = assay: Survival of mice after intraperitoneal infection with HSV-1 (KOS) and oral administration of 100 mg/kg at day 3; in short: as §3
Mus musculus [24] = assay: Survival of mice after intraperitoneal infection with HSV-1 (KOS) and oral administration of 100 mg/kg at day 6; in short: as §3
Mus musculus [25] = assay: Survival of mice after intraperitoneal infection with HSV-1 (KOS) and oral administration of 100 mg/kg at day 9; in short: as §3
Mus musculus [26] = assay: Survival of mice after intraperitoneal infection with HSV-1 (KOS) and oral administration of 25 mg/kg at day 0; in short: as §3
Mus musculus [27] = assay: Survival of mice after intraperitoneal infection with HSV-1 (KOS) and oral administration of 25 mg/kg at day 12; in short: as §3
Mus musculus [28] = assay: Survival of mice after intraperitoneal infection with HSV-1 (KOS) and oral administration of 25 mg/kg at day 3; in short: as §3
Mus musculus [29] = assay: Survival of mice after intraperitoneal infection with HSV-1 (KOS) and oral administration of 25 mg/kg at day 6; in short: as §3
Mus musculus [30] = assay: Survival of mice after intraperitoneal infection with HSV-1 (KOS) and oral administration of 25 mg/kg at day 9; in short: as §3
Mus musculus [31] = assay: Survival of mice after intraperitoneal infection with HSV-1 (KOS) and oral administration of 250 mg/kg at day 0; in short: as §3
Mus musculus [32] = assay: Survival of mice after intraperitoneal infection with HSV-1 (KOS) and oral administration of 250 mg/kg at day 12; in short: as §3
Mus musculus [33] = assay: Survival of mice after intraperitoneal infection with HSV-1 (KOS) and oral administration of 250 mg/kg at day 20; in short: as §3
Mus musculus [34] = assay: Survival of mice after intraperitoneal infection with HSV-1 (KOS) and oral administration of 250 mg/kg at day 3; in short: as §3
Mus musculus [35] = assay: Survival of mice after intraperitoneal infection with HSV-1 (KOS) and oral administration of 250 mg/kg at day 9; in short: as §3
Mus musculus [36] = assay: Survival of mice after intraperitoneal infection with HSV-1 (KOS) and oral administration of 250 mg/kg at day 6; in short: as §3

Row | SMILES | MIC (Human alphaherpesvirus 1 [1]) [µg/mL] | MIC (Human alphaherpesvirus 1 [2]) [µg/mL] | MIC (Human alphaherpesvirus 2 [3]) [µg/mL] | MIC (Human alphaherpesvirus 2 [4]) [µg/mL] | MIC (Human alphaherpesvirus 1 [5]) [µg/mL] | MIC (Human alphaherpesvirus 1 [6]) [µg/mL] | MIC (Human alphaherpesvirus 3 [7]) [µg/mL] | MIC [8] [µg/mL] | MIC (Vaccinia virus) [µg/mL] | MIC (Human alphaherpesvirus 3 [11]) [µg/mL] | MIC (Human alphaherpesvirus 1 [12]) [µg/mL] | MIC (Human alphaherpesvirus 2 [13]) [µg/mL] | MIC (Cytomegalovirus [14]) [µg/mL] | MIC (Cytomegalovirus [15]) [µg/mL] | MIC (Human alphaherpesvirus 3 [16]) [µg/mL] | MIC (Cell line [17]) [µg/mL] | MIC [18] [µg/mL] | also measured
1 | O=c1[nH]c(=O)n([C@H]2C[C@H](O)[C@@H](CO)O2)cc1-c1ccno1 | 20 (≈ 67.7 µM) | 2 (≈ 6.77 µM) | 300 (≈ 1020 µM) | > 400 | 300 (≈ 1020 µM) | > 400 | 10 (≈ 33.9 µM) | > 400 | > 400 | 0.48 (≈ 1.63 µM) | 20 (≈ 67.7 µM) | 300 (≈ 1020 µM) | – | – | – | – | – | MIC (Cell line [9]): 20 µg/mL (≈ 67.7 µM); MIC (Cell line [10]): > 50 µg/mL
2 | O=c1[nH]c(=O)n([C@H]2C[C@H](O)[C@@H](CO)O2)cc1-c1ccc([N+](=O)[O-])s1 | 2 (≈ 5.63 µM) | – | 150 (≈ 422 µM) | – | > 200 | 150 (≈ 422 µM) | > 40 | > 200 | 150 (≈ 422 µM) | 7 (≈ 19.7 µM) | – | – | > 40 | > 40 | 40 (≈ 113 µM) | – | – | MIC (Cell line [9]): > 200 µg/mL; MIC (Cell line [10]): > 50 µg/mL
3 | O=c1[nH]c(=O)n([C@H]2C[C@H](O)[C@@H](CO)O2)cc1-c1ccc(I)s1 | 0.04 (≈ 0.0917 µM) | – | > 40 | – | > 40 | > 40 | 40 (≈ 91.7 µM) | > 40 | > 40 | 0.07 (≈ 0.16 µM) | – | – | > 40 | > 40 | 10 (≈ 22.9 µM) | 100 (≈ 229 µM) | > 50 | –
4 | O=c1[nH]c(=O)n([C@H]2C[C@H](O)[C@@H](CO)O2)cc1-c1ccsc1 | 0.3 (≈ 0.967 µM) | 0.04 (≈ 0.129 µM) | 70 (≈ 226 µM) | 70 (≈ 226 µM) | 150 (≈ 483 µM) | > 100 | 20 (≈ 64.4 µM) | > 100 | > 40 | 1.5 (≈ 4.83 µM) | 0.6 (≈ 1.93 µM) | 100 (≈ 322 µM) | > 40 | > 40 | 35 (≈ 113 µM) | > 100 | > 50 | –
5 | O=c1[nH]c(=O)n(C2O[C@H](CO)[C@@H](O)[C@@H]2O)cc1-c1ccc(Br)s1 (some centres not stated) | 0.08 (≈ 0.197 µM) | 0.02 (≈ 0.0494 µM) | 70 (≈ 173 µM) | 20 (≈ 49.4 µM) | > 100 | > 100 | 40 (≈ 98.7 µM) | > 100 | 20 (≈ 49.4 µM) | 0.05 (≈ 0.123 µM) | 0.07 (≈ 0.173 µM) | 70 (≈ 173 µM) | 30 (≈ 74 µM) | 35 (≈ 86.4 µM) | 40 (≈ 98.7 µM) | > 40 | > 50 | No. of mice (Mus musculus [19]): 2; No. of mice (Mus musculus [20]): 10; No. of mice (Mus musculus [21]): 1; No. of mice (Mus musculus [22]): 1; No. of mice (Mus musculus [23]): 10; No. of mice (Mus musculus [24]): 8; No. of mice (Mus musculus [25]): 1; No. of mice (Mus musculus [26]): 10; No. of mice (Mus musculus [27]): 2; No. of mice (Mus musculus [28]): 10; No. of mice (Mus musculus [29]): 10; No. of mice (Mus musculus [30]): 2; No. of mice (Mus musculus [31]): 10; No. of mice (Mus musculus [32]): 5; No. of mice (Mus musculus [33]): 5; No. of mice (Mus musculus [34]): 10; No. of mice (Mus musculus [35]): 5; No. of mice (Mus musculus [36]): 8
6 | O=c1[nH]c(=O)n(C2O[C@H](CO)[C@@H](O)[C@@H]2O)cc1-c1ccc(Cl)s1 (some centres not stated) | 0.15 (≈ 0.416 µM) | 0.015 (≈ 0.0416 µM) | 300 (≈ 832 µM) | 150 (≈ 416 µM) | > 400 | > 400 | 37 (≈ 103 µM) | > 400 | > 150 | 0.08 (≈ 0.222 µM) | 0.05 (≈ 0.139 µM) | 150 (≈ 416 µM) | 30 (≈ 83.2 µM) | 70 (≈ 194 µM) | 60 (≈ 166 µM) | > 400 | > 50 | –
7 | O=c1[nH]c(=O)n([C@H]2C[C@H](O)[C@@H](CO)O2)cc1/C=C/Br [BRIVUDINE] | 0.01 (≈ 0.03 µM) | 0.01 (≈ 0.03 µM) | 70 (≈ 210 µM) | 70 (≈ 210 µM) | > 200 | 10 (≈ 30 µM) | > 40 | > 200 | 0.2 (≈ 0.6 µM) | 0.004 (≈ 0.012 µM) | 0.02 (≈ 0.06 µM) | > 400 | – | – | > 40 | > 400 | > 50 | No. of mice (Mus musculus [19]): 3; No. of mice (Mus musculus [20]): 10; No. of mice (Mus musculus [21]): 8; No. of mice (Mus musculus [22]): 7; No. of mice (Mus musculus [23]): 9; No. of mice (Mus musculus [24]): 9; No. of mice (Mus musculus [25]): 8; No. of mice (Mus musculus [26]): 10; No. of mice (Mus musculus [27]): 3; No. of mice (Mus musculus [28]): 10; No. of mice (Mus musculus [29]): 10; No. of mice (Mus musculus [30]): 4; No. of mice (Mus musculus [31]): 10; No. of mice (Mus musculus [32]): 10; No. of mice (Mus musculus [33]): 9; No. of mice (Mus musculus [34]): 10; No. of mice (Mus musculus [35]): 10; No. of mice (Mus musculus [36]): 10
